According to ChEMBL document CHEMBL4229382, “Phenylthiazoles with tert-Butyl side chain: Metabolically stable with anti-biofilm activity” (Eur J Med Chem, 2018):
Values after ≈ are worked out from the molar mass of the structure shown.

What was measured:
Staphylococcus aureus [1] = assay: Antibacterial activity against methicillin-sensitive Staphylococcus aureus ATCC 6538 after 18 hrs by broth microdilution assay; assay type: functional; settings: ATCC 6538, 18 h
How it was run: (§1)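 Broth microdilution: inoculum from 0.5 McFarland suspension diluted to about 5 × 10^5 CFU/mL. Media were cation-adjusted Mueller-Hinton broth for staphylococci, brain heart infusion for E. faecium, and tryptone soya broth for E. faecalis, S. pneumoniae and L. monocytogenes.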

Staphylococcus aureus [2] = assay: Antibacterial activity against methicillin-sensitive Staphylococcus aureus NRS107 after 18 hrs by broth microdilution assay; assay type: functional; settings: NRS107, 18 h; how it was run: as §1
Staphylococcus aureus [3] = assay: Antibacterial activity against methicillin-resistant Staphylococcus aureus NRS123 USA400 after 18 hrs by broth microdilution assay; assay type: functional; settings: NRS123 USA400, 18 h; how it was run: as §1
Staphylococcus aureus [4] = assay: Antibacterial activity against methicillin-resistant Staphylococcus aureus NRS384 USA300 after 18 hrs by broth microdilution assay; assay type: functional; settings: NRS384 USA300, 18 h; how it was run: as §1
Staphylococcus aureus [5] = assay: Antibacterial activity against vancomycin-resistant Staphylococcus aureus VRS10 after 18 hrs by broth microdilution assay; assay type: functional; settings: VRS10, 18 h; how it was run: as §1
Staphylococcus aureus [6] = assay: Antibacterial activity against vancomycin-resistant Staphylococcus aureus VRS12 after 18 hrs by broth microdilution assay; assay type: functional; settings: VRS12, 18 h; how it was run: as §1
Staphylococcus aureus [7] = assay: Bactericidal activity against methicillin-sensitive Staphylococcus aureus ATCC 6538 incubated fo 18 hrs followed by re-plating on tryptic soy agar plates at 37 degC for 18 hrs by broth microdilution assay; assay type: functional; settings: ATCC 6538, 18 h
Staphylococcus aureus [8] = assay: Bactericidal activity against methicillin-sensitive Staphylococcus aureus NRS107 incubated fo 18 hrs followed by re-plating on tryptic soy agar plates at 37 degC for 18 hrs by broth microdilution assay; assay type: functional; settings: NRS107, 18 h
Staphylococcus aureus [9] = assay: Bactericidal activity against methicillin-resistant Staphylococcus aureus NRS119 incubated fo 18 hrs followed by re-plating on tryptic soy agar plates at 37 degC for 18 hrs by broth microdilution assay; assay type: functional; settings: NRS119, 18 h
Staphylococcus aureus [10] = assay: Bactericidal activity against methicillin-resistant Staphylococcus aureus NRS123 USA400 incubated fo 18 hrs followed by re-plating on tryptic soy agar plates at 37 degC for 18 hrs by broth microdilution assay; assay type: functional; settings: NRS123 USA400, 18 h
Staphylococcus aureus [11] = assay: Bactericidal activity against methicillin-resistant Staphylococcus aureus NRS384 USA300 incubated fo 18 hrs followed by re-plating on tryptic soy agar plates at 37 degC for 18 hrs by broth microdilution assay; assay type: functional; settings: NRS384 USA300, 18 h
Staphylococcus aureus [12] = assay: Bactericidal activity against methicillin-resistant Staphylococcus aureus NRS385 incubated fo 18 hrs followed by re-plating on tryptic soy agar plates at 37 degC for 18 hrs by broth microdilution assay; assay type: functional; settings: NRS385, 18 h
Staphylococcus aureus [13] = assay: Bactericidal activity against methicillin-resistant Staphylococcus aureus NRS386 incubated fo 18 hrs followed by re-plating on tryptic soy agar plates at 37 degC for 18 hrs by broth microdilution assay; assay type: functional; settings: NRS386, 18 h
Staphylococcus aureus [14] = assay: Bactericidal activity against vancomycin-resistant Staphylococcus aureus VRS10 incubated fo 18 hrs followed by re-plating on tryptic soy agar plates at 37 degC for 18 hrs by broth microdilution assay; assay type: functional; settings: VRS10, 18 h
Staphylococcus aureus [15] = assay: Bactericidal activity against vancomycin-resistant Staphylococcus aureus VRS12 incubated fo 18 hrs followed by re-plating on tryptic soy agar plates at 37 degC for 18 hrs by broth microdilution assay; assay type: functional; settings: VRS12, 18 h
Staphylococcus aureus [16] = assay: Antibacterial activity against methicillin-resistant Staphylococcus aureus 2658 RCMB after 18 hrs by broth microdilution assay; assay type: functional; how it was run: as §1
Enterococcus faecium [17] = assay: Antibacterial activity against vancomycin-resistant Enterococcus faecium ATCC 700221 after 18 hrs by broth microdilution assay; assay type: functional; settings: ATCC 700221, 18 h; how it was run: as §1
Enterococcus faecalis = assay: Bactericidal activity against vancomycin-resistant Enterococcus faecalis ATCC 51299 incubated fo 18 hrs followed by re-plating on tryptic soy agar plates at 37 degC for 18 hrs by broth microdilution assay; assay type: functional; settings: ATCC 51299, 18 h
Staphylococcus aureus [18] = assay: Inhibition of biofilm formation in methicillin-resistant Staphylococcus aureus NRS384 USA300 at 1 time MIC after 24 hrs by crystal violet staining-based spectrophotometric analysis relative to control; parameters: scale not given: the % may be the effect or the level left
Enterococcus faecium [19] = assay: Bactericidal activity against vancomycin-resistant Enterococcus faecium ATCC 700221 incubated fo 18 hrs followed by re-plating on tryptic soy agar plates at 37 degC for 18 hrs by broth microdilution assay; settings: ATCC 700221, 18 h
Staphylococcus aureus [20] = assay: Antibacterial activity against methicillin-resistant Staphylococcus aureus NRS123 USA400 assessed as change in MIC after 14 serial passages by broth microdilution assay

## CC(=O)NC[C@H]1CN(c2ccc(N3CCOCC3)c(F)c2)C(=O)O1 [LINEZOLID]
Staphylococcus aureus [1]
  MIC: 1 µg/mL (≈ 2.96 µM)
Staphylococcus aureus [2]
  MIC: 1 µg/mL (≈ 2.96 µM)
Staphylococcus aureus [3]
  MIC: 1 µg/mL (≈ 2.96 µM)
Staphylococcus aureus [4]
  MIC: 1 µg/mL (≈ 2.96 µM)
Staphylococcus aureus [5]
  MIC: 1 µg/mL (≈ 2.96 µM)
Staphylococcus aureus [6]
  MIC: 1 µg/mL (≈ 2.96 µM)
Staphylococcus aureus [7]
  MBC: 16 µg/mL (≈ 47.4 µM)
Staphylococcus aureus [8]
  MBC: 16 µg/mL (≈ 47.4 µM)
Staphylococcus aureus [9]
  MBC: > 64 µg/mL
Staphylococcus aureus [10]
  MBC: 32 µg/mL (≈ 94.9 µM)
Staphylococcus aureus [11]
  MBC: 32 µg/mL (≈ 94.9 µM)
Staphylococcus aureus [12]
  MBC: 16 µg/mL (≈ 47.4 µM)
Staphylococcus aureus [13]
  MBC: 64 µg/mL (≈ 190 µM)
Staphylococcus aureus [14]
  MBC: 64 µg/mL (≈ 190 µM)
Staphylococcus aureus [15]
  MBC: 64 µg/mL (≈ 190 µM)

## Cc1nc(-c2ccc(C(C)(C)C)cc2)sc1-c1ccnc(N(C)C)n1
Staphylococcus aureus [16]
  MIC: > 50 µg/mL

## Cc1nc(-c2ccc(C(C)(C)C)cc2)sc1-c1ccnc(N2CCOCC2)n1
Staphylococcus aureus [16]
  MIC: 25 µg/mL (≈ 63.4 µM)

## Cc1nc(-c2ccc(C(C)(C)C)cc2)sc1-c1ccnc(N2CCCC2)n1
Staphylococcus aureus [16]
  MIC: > 50 µg/mL

## Cc1nc(-c2ccc(C(C)(C)C)cc2)sc1-c1ccnc(N)n1
Staphylococcus aureus [16]
  MIC: 6.25 µg/mL (≈ 19.3 µM)

## CN[C@H](CC(C)C)C(=O)N[C@H]1C(=O)N[C@@H](CC(N)=O)C(=O)N[C@H]2C(=O)N[C@H]3C(=O)N[C@H](C(=O)N[C@H](C(=O)O)c4cc(O)cc(O)c4-c4cc3ccc4O)[C@H](O)c3ccc(c(Cl)c3)Oc3cc2cc(c3O[C@@H]2O[C@H](CO)[C@@H](O)[C@H](O)[C@H]2O[C@H]2C[C@](C)(N)[C@H](O)[C@H](C)O2)Oc2ccc(cc2Cl)[C@H]1O [VANCOMYCIN]
Enterococcus faecium [17]
  MIC: > 64 µg/mL
Staphylococcus aureus [14]
  MBC: > 64 µg/mL
Enterococcus faecalis
  MBC: 64 µg/mL (≈ 44.2 µM)
Staphylococcus aureus [18]
  Activity: 3%
Enterococcus faecium [19]
  MBC: > 64 µg/mL

## CO[C@H]1/C=C/O[C@@]2(C)Oc3c(C)c(O)c4c(O)c(c(/C=N/N5CCN(C)CC5)c(O)c4c3C2=O)NC(=O)/C(C)=C\C=C\[C@H](C)[C@H](O)[C@@H](C)[C@@H](O)[C@@H](C)[C@H](OC(C)=O)[C@@H]1C [RIFAMPIN]
Staphylococcus aureus [20]
  Ratio: >500000

## Cc1nc(-c2ccc(C(C)(C)C)cc2)sc1-c1ccnc(NC2CCCC2)n1
Staphylococcus aureus [16]
  MIC: > 50 µg/mL

## Cc1nc(-c2ccc(C(C)(C)C)cc2)sc1-c1ccnc(NN)n1
Staphylococcus aureus [16]
  MIC: 1.56 µg/mL (≈ 4.6 µM)

## CNC(=N)Nc1nccc(-c2sc(-c3ccc(C(C)(C)C)cc3)nc2C)n1
Staphylococcus aureus [16]
  MIC: 1.56 µg/mL (≈ 4.1 µM)

## Cc1nc(-c2ccc(C(C)(C)C)cc2)sc1-c1ccnc(NC(=N)N2CCCC2)n1
Staphylococcus aureus [16]
  MIC: 50 µg/mL (≈ 119 µM)

## Cc1nc(-c2ccc(C(C)(C)C)cc2)sc1-c1ccnc(-c2cccnc2)n1
Staphylococcus aureus [16]
  MIC: > 50 µg/mL
